S1P3 ag – human S1P3 receptor agonists, primary screen, cell-based, primary and confirmation, NFAT-BLA reporter; Sphingosine 1-phosphate receptor 3 (Homo sapiens), Q99500; S1P3 NFAT-BLA reporter cells, agonism, FRET ratio; relative to 1 µM S1P, basal subtracted; activation, % at 4.5 µM; 0.1% of 60,000 active;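 active = activation above the screen-wide mean plus 3 SD, cut at about 4.5% in these data, passing the limit was not always enough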
Target sequence (Q99500 whole entry, looked up): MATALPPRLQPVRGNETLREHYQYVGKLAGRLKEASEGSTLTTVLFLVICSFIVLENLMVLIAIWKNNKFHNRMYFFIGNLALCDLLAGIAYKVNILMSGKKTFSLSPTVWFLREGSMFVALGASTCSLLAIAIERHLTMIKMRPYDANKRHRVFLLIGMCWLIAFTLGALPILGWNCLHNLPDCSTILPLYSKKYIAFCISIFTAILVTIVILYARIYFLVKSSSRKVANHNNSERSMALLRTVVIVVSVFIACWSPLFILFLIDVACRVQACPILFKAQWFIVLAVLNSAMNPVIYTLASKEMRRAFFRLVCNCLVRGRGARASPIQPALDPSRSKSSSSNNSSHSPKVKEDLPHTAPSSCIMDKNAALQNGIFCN
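Assay system: stable CHO line with human S1P3, Gα16, NFAT-BLA reporter; Detection: FRET β-lactamase substrate fluorescence, excitation 405 nm, 460/535 nm emission ratio, background-subtracted; Read-out: percent activation versus median 1 µM S1P response, basal-subtracted, per plate; Incubation: cells plated overnight, compound 4 h 37 °C, substrate 2 h RT.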
D1 mod – D1 CRE-luciferase signal change, two-sided – cell-based, HEK293 D1, dopamine EC30, D1 allosteric modulator project, primary screen; AID 641, 2007; 5.9% of 58,000 active; dopamine EC30 potentiation; actives deviate in either direction; B-score at 10 µM;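 active = luminescence count or its row- and column-corrected plate score outside the 99.7% band of the plate's sample wells, on either side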
S1P1 ag-PAM – S1P1 agonists and agonism potentiators, primary screen, cell-based, primary and confirmation screens, CRE-bla reporter | Sphingosine 1-phosphate receptor 1 (Homo sapiens), P21453 | 0.57% of 56,000 active | activation, % at 9.5 µM | S1P1 CRE-bla cells, forskolin, beta-lactamase FRET, potentiator mode; S1P1 agonist co-added at EC20, 2 nM; 100% = saturating reference agonist, 0% = basal | AID 449, 2006;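 active = activation above a cutoff set at the mean activation of all tested compounds plus 3 SD, cut at about 54% in these data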;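 also: forskolin at 4 µM as EC80 and the EC20 agonist is SEW2871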
M1 ag – M1 muscarinic receptor agonists, primary screen, CHO-M1 cells, Fluo-4 calcium, agonist mode | Fluo-4 calcium fluorescence; stronger effect = higher value | B-score at 10 µM | Muscarinic acetylcholine receptor M1 | AID 626, 2007 | 3% of 64,000 active;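 active = fluorescence rise, raw or as B-score row- and column-corrected plate score, outside the 99.7% band of its plate's samples, either direction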
M1 antag – antagonists of rat M1 muscarinic receptor; Muscarinic acetylcholine receptor M1 (Rattus norvegicus), P08482; CHO-M1 cells, Fluo-4 calcium, ACh EC80 antagonist mode; stronger effect = lower value; B-score at 10 µM; 3.4% of 64,000 active;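 active = calcium fluorescence response, raw or row-and-column corrected B-score, differing from the plate sample mean either way at a set confidence level, mostly lower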
D1 PAM confirm – D1 receptor positive allosteric modulators, retest, confirmation, cell-based, HEK293 D1, CRE-luciferase, duplicate | shares compounds with D1 mod | dopamine EC30 potentiation; stronger effect = higher value | luminescence at 10 µM | 88% of 2,200 active | AID 642, 2007;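 active = luminescence in either of two replicates above the same-plate mean plus 3 SD of the low-dose dopamine control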
D1 ag no DA – D1 receptor agonism without dopamine, confirmation, mechanism study for D1 allosteric modulator project, cell-based, HEK293 D1, CRE-luciferase, secondary assay 1. shares compounds with D1 mod. luminescence, no dopamine; stronger effect = higher value. 0.8% of 1,900 active. luminescence at 10 µM. AID 646, 2007; in the data active = luminescence above about 3900
Isoprot counter – counter-screen for D1 modulators: isoproterenol response in HEK293 cells. shares compounds with D1 mod. HEK293 D1 CRE-luciferase, isoproterenol EC30 counter-screen. calls only at 10 µM. 63% of 2,200 active. AID 647;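 active = luminescence in either replicate above plate mean of wells with a partly effective reference agonist dose plus 3 SD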;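 also: isoproterenol raises cAMP through native beta-adrenoceptor Gs so signal bypasses D1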
Hits are given with their value; 0 = inactive; - = no result shown; + = active, no number. A selection: hits, their analogues and other compounds. The true share with any hit is near 11%.

SMILES	S1P3 ag	D1 mod	S1P1 ag-PAM	M1 ag	M1 antag	D1 PAM confirm	D1 ag no DA	Isoprot counter
O=C(CSc1nc2ccccc2s1)NC(=O)NCc1ccco1	0	5.85	0	0	0	8872	0	0
CCn1cc2c(c1-c1cccc(C)c1)c(=O)n(C)c(=O)n2C	0	-	0	0	0	-	-	-
CC1CCN(c2nc(-c3ccncc3)nc3ccccc23)CC1	0	3.89	0	0	0	9916	0	+
COc1ccc(C(=O)OCCNC(=O)c2c(Cl)nc3ccccn23)cc1	0	5.07	0	0	0	13996	0	+
CCOC(=O)CN(C(=O)CSc1nnc(-c2ccc(OC)c(OC)c2)o1)c1ccc(F)cc1	0	3.1	0	0	0	8044	0	0
Cc1noc(C)c1CSc1nnc2scc(-c3ccccc3)n12	0	10.5	0	0	0	13660	0	+
O=C(c1cc(-c2cccnc2)nc2ccc(Br)cc12)N1CCC2(CC1)OCCO2	0	0	0	0	0	-	-	-
CCOc1nc(OCC)nc(N2CCC(C)CC2)n1	0	27.2	0	0	0	26964	0	+
COc1cc(C)nc(OCCNS(=O)(=O)c2cc(C)ccc2C)n1	0	0	0	0	0	-	-	-
Cc1ccc2c(c1)-c1c(ssc1=S)C(C)(C)N2C(=O)CSc1nncn1C	0	3.85	0	0	0	11288	0	0
COc1ccc(OC)c(N2C(=O)C(Cl)=C(N3CCCCC3)C2=O)c1	0	8.87	0	0	0	6148	0	0
CCN(CC)CCCN1C(=O)c2oc3ccccc3c(=O)c2C1c1cccnc1 (stereo not given)	0	0	0	0	0	-	-	-
COCCCn1c2nc3ccccc3nc2c2c(=O)n(CC3CCCO3)cnc21 (stereo not given)	0	6.4	0	0	0	8104	-	0
Cc1ccc(C2C(C(=O)c3sc(-c4ccccc4)nc3C)=C(O)C(=O)N2CCN(C)C)o1 (stereo not given)	0	0	-	0	0	-	-	-
COc1ccc(Cc2nn3c(-c4cc(OC)c(OC)c(OC)c4)nnc3s2)cc1	0	4.66	0	0	0	8960	0	+
Cn1c(=O)[nH]c(=O)c2c1nc(CN1CCN(Cc3ccccc3)CC1)n2CC(N)=O	0	0	0	0	0	-	-	-
O=C(O)Cn1cc(C(=O)c2cccs2)c2ccccc21	0	0	0	0	0	-	-	-
C/C(N)=C(/C#N)C(=O)CSc1nnc(SCc2ccc(Cl)cc2)s1	0	6.7	60.0	0	0	6760	0	0
CC(C)(C)C1=Nn2c(nnc2C2CCCCC2)SC1	0	24.2	0	0	0	19908	0	+
N#CCSc1nnc(Cc2ccc3c(c2)OCO3)o1	0	0	0	0	0	-	-	-
COc1ccc(/C=C(/C#N)c2cccnc2)cc1OC	0	33.9	0	0	0	21544	0	+
c1ccc(C2CC(c3ccccc3)n3ncnc3N2)cc1 (stereo not given)	0	4.4	0	0	0	6308	0	0
O=C(Nc1c(C(=O)N2CCOCC2)cnn1-c1ccccc1)c1ccco1	0	-	0	-	-	-	-	-
CCc1nc2scc(-c3ccccc3)c2c(=O)n1N	-	6.55	-	0	0	14056	0	+
Cc1nc(SCc2c(F)cccc2Cl)c2c(=O)n(C)c(=O)n(C)c2n1	0	0	0	0	0	-	-	-
SMILES	S1P3 ag	D1 mod	S1P1 ag-PAM	M1 ag	M1 antag	D1 PAM confirm	D1 ag no DA	Isoprot counter
COc1ccc(N2CCN(C(=O)c3ccc(CNc4c(N5CCOCC5)c(=O)c4=O)cc3)CC2)cc1	0	0	0	0	0	-	-	-
COc1ccccc1Nc1nc(N)nc(CSc2ncccn2)n1	0	0	0	0	0	-	-	-
COc1ccc(-c2nnc(SCC(=O)N(Cc3ccccc3)C(C)(C)C)o2)cc1OC	0	0	0	0	0	-	-	-
Cc1cccc(Nc2nc(N)nc(CN3CCN(Cc4ccc5c(c4)OCO5)CC3)n2)c1	0	0	0	-	-	-	-	-
O=c1cc(CN2CCC3(CC2)OCCO3)c2c(ccc3ccccc32)o1	0	5.35	0	0	0	13160	0	+
N#Cc1nc(-c2ccccc2Cl)oc1N1CCOCC1	0	4.8	0	0	0	7844	0	0
COc1cc2c(cc1OC)C(C)N(C(=O)C1COc3ccccc3O1)CC2 (stereo not given)	0	7.3	0	0	0	19292	0	+
COc1cccc(CNC(=O)C(CCSC)NS(=O)(=O)c2ccc3c(c2)oc(=O)n3C)c1 (stereo not given)	0	0	0	0	0	-	-	-
Cc1cc(Nc2ccc(N3CCC(C)CC3)cc2)n2ncnc2n1	0	0	0	0	0	-	-	-
COC(=O)C1=[N+]([O-])OC(C(=O)OC)C1c1c[nH]c2ccccc12 (stereo not given)	0	4.22	0	0	0	0	0	0
N#CC(C(=O)NCCc1ccccc1)c1nc2ccccc2nc1N1CCOCC1 (stereo not given)	0	0	0	0	0	-	-	-
c1ccc(COc2ccc(Nc3ncnc4nc[nH]c34)cc2)cc1	0	0	0	0	0	-	-	-
CCn1nnnc1SCC(=O)Nc1cc(OC)cc(OC)c1	0	0	0	0	0	-	-	-
COc1ccc(C/C(O)=C(\C#N)c2nc3ccccc3s2)cc1	-	0	-	0	0	-	-	-
OC[C@H]1O[C@@H](n2cnc3c(NC4CCCC4)ncnc32)[C@H](O)[C@@H]1O	0	5.48	0	0	0	7504	0	+
CCN1CCN(C(=O)C2CCN(Cc3nc(-c4ccc(Cl)cc4)oc3C)CC2)CC1	0	0	0	0	0	-	-	-
CC1=NC(C(F)(F)F)(C(F)(F)F)C2=C(CC(C)(C)CC2=O)N1Cc1ccco1	0	0	-	0	0	-	-	-
CCOc1ccc(-c2nnn(CC(=O)NCc3ccc(OC)cc3)n2)cc1OCC	0	5.33	0	0	0	6444	0	0
Cc1cccc(C)c1NC(=O)C1(N2CCN(C(=O)c3ccco3)CC2)CCCCC1	0	0	0	0	0	-	-	-
O=c1o[nH]c(-c2ccccc2)c1C1=NCCCCC1	0	9.01	0	0	0	0	0	0
CNc1nc(SC)nc(N2CCOCC2)n1	0	11	0	0	0	17184	0	+
CC1(C)CC(=O)C=C(NC2CCS(=O)(=O)C2)C1 (stereo not given)	-	0	-	0	0	-	-	-
COc1ccc(C(=O)N2CCN(c3nc4cc(C)ccc4cc3C#N)CC2)c(OC)c1	0	0	0	0	0	-	-	-

Screening data (PubChem BioAssay)
